Assay results taken from ChEMBL document CHEMBL4190362, “Synthesis, biological evaluation and quantitative structure-active relationships of 1,3-thiazolidin-4-one derivatives. A promising chemical scaffold endowed with high antifungal potency and low cytotoxicity” (Eur J Med Chem, 2017).

How the values were obtained:
Candida parapsilosis = test: Antifungal activity against Candida parapsilosis clinical isolates assessed as inhibition of microbial growth incubated for 24 hrs by broth microdilution method; assay type: functional; settings: Lodderomyces parapsilosis
In short: (§1)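 Twenty-two clinical Candida isolates (8 C. albicans, 4 C. glabrata, 3 C. tropicalis, 3 C. krusei, 2 C. parapsilosis, 2 C. sake) were identified by colony morphology and biochemistry and subcultured at 35 °C for purity. Compounds were dissolved in DMSO and tested by broth microdilution in Sabouraud dextrose broth per NCCLS/CLSI/EUCAST guidance. Values are geometric mean MIC per species (µg/mL).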

Enterobacter = test: Antibacterial activity against Enterobacter spp. assessed as inhibition of microbial growth incubated for 18 to 22 hrs by broth microdilution method; assay type: functional
In short: (§2)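 Broth microdilution in Mueller-Hinton II broth following NCCLS recommendations; compounds dissolved in DMSO.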

Klebsiella oxytoca = test: Antibacterial activity against Klebsiella oxytoca assessed as inhibition of microbial growth incubated for 18 to 22 hrs by broth microdilution method; assay type: functional; in short: as §2
Staphylococcus aureus = test: Antibacterial activity against Staphylococcus aureus assessed as inhibition of microbial growth incubated for 18 to 22 hrs by broth microdilution method; assay type: functional; in short: as §2
Proteus mirabilis = test: Antibacterial activity against Proteus mirabilis assessed as inhibition of microbial growth incubated for 18 to 22 hrs by broth microdilution method; assay type: functional; in short: as §2
Pichia kudriavzevii = test: Antifungal activity against Candida krusei clinical isolates assessed as inhibition of microbial growth incubated for 24 hrs by broth microdilution method; assay type: functional; in short: as §1
Escherichia coli = test: Antibacterial activity against Escherichia coli assessed as inhibition of microbial growth incubated for 18 to 22 hrs by broth microdilution method; assay type: functional; in short: as §2
[1] = tested on: Streptococcus alpha-hemolyticus (Streptococcus sp.); test: Antibacterial activity against Streptococcus Streptococcus alpha hemolyticus assessed as inhibition of microbial growth incubated for 18 to 22 hrs by broth microdilution method
Nakaseomyces glabratus = test: Antifungal activity against Candida glabrata clinical isolates assessed as inhibition of microbial growth incubated for 24 hrs by broth microdilution method; assay type: functional; in short: as §1
Staphylococcus warneri = test: Antibacterial activity against Staphylococcus warneri assessed as inhibition of microbial growth incubated for 18 to 22 hrs by broth microdilution method; assay type: functional; in short: as §2
[Candida] sake = Antifungal activity against Candida sake clinical isolates assessed as inhibition of microbial growth incubated for 24 hrs by broth microdilution method; assay type: functional; settings: Fermentozyma sake; in short: as §1
Candida albicans = test: Antifungal activity against Candida albicans clinical isolates assessed as inhibition of microbial growth incubated for 24 hrs by broth microdilution method; assay type: functional; in short: as §1
Enterococcus faecalis = test: Antibacterial activity against Streptococcus faecalis assessed as inhibition of microbial growth incubated for 18 to 22 hrs by broth microdilution method; assay type: functional; in short: as §2
Candida tropicalis = test: Antifungal activity against Candida tropicalis clinical isolates assessed as inhibition of microbial growth incubated for 24 hrs by broth microdilution method; assay type: functional; in short: as §1

MIC (Candida parapsilosis) [µg/mL]	MIC (Enterobacter) [µg/mL]	MIC (Klebsiella oxytoca) [µg/mL]	MIC (Staphylococcus aureus) [µg/mL]	MIC (Proteus mirabilis) [µg/mL]	MIC (Pichia kudriavzevii) [µg/mL]	MIC (Escherichia coli) [µg/mL]	MIC (Nakaseomyces glabratus) [µg/mL]	MIC (Staphylococcus warneri) [µg/mL]	MIC ([Candida] sake) [µg/mL]	MIC (Candida albicans) [µg/mL]	MIC (Enterococcus faecalis) [µg/mL]	MIC (Candida tropicalis) [µg/mL]	Structure (SMILES)	MIC [1] [µg/mL]
2	≥ 256	≥ 256	≥ 256	≥ 256	2	≥ 256	2	≥ 256	4	2	≥ 256	2	C=CCC/C(C)=N\N=C1/NC(=O)CS1	≥ 256
2	≥ 256	≥ 256	≥ 256	≥ 256	2	≥ 256	2	≥ 256	2	2	≥ 256	2	C/C(CC(C)C)=N/N=C1\NC(=O)CS1	≥ 256
16	≥ 256	≥ 256	≥ 256	≥ 256	16	≥ 256	2	≥ 256	16	2	≥ 256	2	CCCCCC/C(C)=N\N=C1/NC(=O)CS1	≥ 256
2	≥ 256	≥ 256	≥ 256	≥ 256	2	≥ 256	8	≥ 256	2	8	≥ 256	8	CC1CCC/C(=N/N=C2\NC(=O)CS2)C1 (stereo not drawn)	≥ 256
16	≥ 256	≥ 256	≥ 256	≥ 256	16	≥ 256	16	≥ 256	16	16	≥ 256	16	CC1CCC(=N/N=C2\NC(=O)CS2)CC1 (stereo not drawn)	≥ 256
16	≥ 256	≥ 256	≥ 256	≥ 256	16	≥ 256	8	≥ 256	16	8	≥ 256	16	C/C(=N/N=C1\NC(=O)CS1)C1CCCCC1	≥ 256
2	≥ 256	≥ 256	≥ 256	≥ 256	2	≥ 256	2	≥ 256	2	2	≥ 256	2	C/C(=N/N=C1\NC(=O)CS1)c1ccco1	≥ 256
4	≥ 256	≥ 256	≥ 256	≥ 256	2	≥ 256	2	≥ 256	2	2	≥ 256	16	CCC/C(CC)=N\N=C1/NC(=O)CS1	≥ 256
8	≥ 256	≥ 256	≥ 256	≥ 256	16	≥ 256	8	≥ 256	16	8	≥ 256	8	C/C(=N/N=C1\NC(=O)CS1)c1ccc(Cl)s1	≥ 256
4	≥ 256	≥ 256	≥ 256	≥ 256	2	≥ 256	2	≥ 256	2	2	≥ 256	32	C/C(=N/N=C1\NC(=O)CS1)C1CC1	≥ 256
8	≥ 256	≥ 256	≥ 256	≥ 256	16	≥ 256	8	≥ 256	16	8	≥ 256	8	C/C(=N/N=C1\NC(=O)CS1)c1ccsc1	≥ 256
4	≥ 256	≥ 256	≥ 256	≥ 256	2	≥ 256	2	≥ 256	2	2	≥ 256	32	CCCC/C(C)=N\N=C1/NC(=O)CS1	≥ 256

The next lines start with the compound.

Structure (SMILES)	MIC (Candida parapsilosis) [µg/mL]	MIC (Enterobacter) [µg/mL]	MIC (Klebsiella oxytoca) [µg/mL]	MIC (Staphylococcus aureus) [µg/mL]	MIC (Proteus mirabilis) [µg/mL]	MIC (Pichia kudriavzevii) [µg/mL]	MIC (Escherichia coli) [µg/mL]	MIC (Nakaseomyces glabratus) [µg/mL]	MIC (Staphylococcus warneri) [µg/mL]	MIC ([Candida] sake) [µg/mL]	MIC (Candida albicans) [µg/mL]	MIC (Enterococcus faecalis) [µg/mL]	MIC (Candida tropicalis) [µg/mL]	MIC [1] [µg/mL]
CC(C)(C)C1CCCC/C1=N/N=C1\NC(=O)CS1 (stereo not drawn)	2	≥ 256	≥ 256	≥ 256	≥ 256	2	≥ 256	8	≥ 256	2	8	≥ 256	8	≥ 256
O=C1CS/C(=N/N=C\c2cccs2)N1	256	≥ 256	≥ 256	≥ 256	≥ 256	256	≥ 256	256	≥ 256	256	256	≥ 256	256	≥ 256
O=C1CS/C(=N/N=C\c2ccccc2[N+](=O)[O-])N1	128	≥ 256	≥ 256	≥ 256	≥ 256	16	≥ 256	8	≥ 256	8	16	≥ 256	4	≥ 256
O=C1CS/C(=N/N=C\c2cccc([N+](=O)[O-])c2)N1	4	≥ 256	≥ 256	≥ 256	≥ 256	8	≥ 256	8	≥ 256	8	16	≥ 256	16	≥ 256
CC1=C(/C=N\N=C2/NC(=O)CS2)C(C)(C)CC=C1	16	≥ 256	≥ 256	≥ 256	≥ 256	2	≥ 256	2	≥ 256	2	2	≥ 256	16	≥ 256
CC1(C)CCC/C(=N/N=C2\NC(=O)CS2)C1	128	≥ 256	≥ 256	≥ 256	≥ 256	2	≥ 256	2	≥ 256	2	2	≥ 256	32	≥ 256
O=C1CS/C(=N/N=C\c2ccccc2)N1	128	≥ 256	≥ 256	≥ 256	≥ 256	16	≥ 256	8	≥ 256	2	4	≥ 256	4	≥ 256
O=C1CSC(NN=C2CCCCCC2)=N1	8	≥ 256	≥ 256	≥ 256	≥ 256	8	≥ 256	8	≥ 256	8	8	≥ 256	8	≥ 256
O=C1CSC(NN=C2CCCCC2)=N1	256	≥ 256	≥ 256	≥ 256	≥ 256	256	≥ 256	64	≥ 256	256	64	≥ 256	64	≥ 256
O=C1CSC(NN=C2CCCCCCC2)=N1	32	≥ 256	≥ 256	≥ 256	≥ 256	32	≥ 256	8	≥ 256	32	8	≥ 256	8	≥ 256
